In the EternaBench riboswitch data:

Tested on: MS2 coat protein
Assay: apparent Kd, MS2 coat protein; higher = weaker binding; RNA-MaP array; FMN 200 µM where present
Method in brief: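 The apparent Kd is reported as the median of filtered per-cluster binding-curve fits. To get these curves, designs transcribed by stalled E. coli RNA polymerase on Illumina sequencing-chip clusters were titrated with SNAP-549-labelled MS2 coat protein from 0.7 or 1.5 nM, doubling to 3 µM. Titrations were run without and then with constant ligand in 100 mM Tris-HCl pH 7.5, 80 mM KCl, 4 mM MgCl2, BSA, DTT, yeast tRNA and Tween-20, and green signal was normalised to red-channel RNA signal and control-cluster median Fmax.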

[1] = designed as: ON switch for flavin mononucleotide, no ligand
[2] = ligand present: flavin mononucleotide, designed as: ON switch for flavin mononucleotide
[3] = designed as: OFF switch for flavin mononucleotide, no ligand
[4] = ligand present: flavin mononucleotide, designed as: OFF switch for flavin mononucleotide

Sequence	apparent Kd [1]	apparent Kd [2]	apparent Kd [3]	apparent Kd [4]
CCGAUGAGAGUCGGGCUACAUGAGGAUCACCCAUGUGCUUCACAGGAUAUGGUACGUAGUGAGUUCCAGAAGGGUGAUUAAUCU	316 nM	48.7 nM		
UUGUUAGGGAGAGGAUAUUGACAUGAGGAUCACCCAUGUACUUGGGAGUGUUUACUGAAUUCUCACGAGAAGGCUUACAAAUUU			175 nM	147 nM
UGUGCGUAUGUGAGGAUAUGCUGGUCCUUGGCUCGGCAGAAGGCACAUGAGGAUCACCCAUGUGGUGUCGUACC			38.6 nM	189 nM
CGGGCUGCUGUGAGGAUAUGCCUGUGGGUGCGUGGGUAGAAGGCACAUGAGGAUCACCCAUGUCCUGCGGCUCG			736 nM	537 nM
UUUUACCGAGGAUAUACAUAUAAAUAAUAAUCCUCAUUAUUACAUGAGGAUCACCCAUGUAGAAGGCGGAUUUU			89.2 nM	66.8 nM
UGAUAGCACAGAGGAUAUGCGUAGUGUUAUCUCUACAUGAGGAUCACCCAUGUAGAAGGCUGUGCUAUCUAAGUCGGAAACGAU			6.19 nM	9.86 nM
CCGAUGCUUAUAAAACAUGAGGAUCACCCAUGUGAGACACAUGAGGAUAUGCAGGUCAAAGACUUGCAGAAGGCAUAGCGUCGG	644 nM	61.8 nM		
UCACGUCGCCAAGGAUAUACCCGAAGAUCCAUGGUAGAAGGUGGUGACAUGAGGAUCACCCAUGUCCGCGCGGACAAGUGUGCU			66 nM	14.7 nM
CGCGGACAAGAGAAGGCCAGACCUUGGAACCUAAGGCACCGCUAGGCAUGGAGGAUAUCUUGACAUGAGGAUCACCCAUGUACA	109 nM	40.9 nM		
CGCGAAAACAUAGGAUAUUGAUACAUGAGGAUCACCCAUGUCAACCAUGAAGCUCGAAUUGUUGACAAGAAGGAUGAGGUCGCG	77.1 nM	57.2 nM		
UGUGCACUAGGAUAUGCGUAAGCUGAUACGUCAGCAGGUCUACAUGAGGAUCACCCAUGUAGAAGGAGUGUACU			17.1 nM	16.9 nM
GCUAUAGAUGUAGGAUAUCAUAUAGAAGCUAUGUGAGAAGGACAUGAGGAUCACCCAUGUCAAUGGAUGGAGAGAAGUUAUGGC			75.3 nM	104 nM
CGAGUUUUUGAGAAGGCAUAUUAUAAUAGUGUCCAUGUUUACAUGAGGAUCACCCAUGUUUAGUAUGAGGAUAUCAGUAUGUCG			8.01 nM	11.1 nM
UGUGUUAUCGGAGGAUAUCGAUAUCAAACAUGAGGAUCACCCAUGUUGAGGAUCACCCAUGUCCACGAGAAGGCCGGCGUACUC	23.8 nM	24.1 nM		
GCUGUCGCGUGAGGAUAUGGUCGGCUUUGCUGACCAGAAGGCAUGUCAAUAGACAUGAGGAUCACCCAUGUGGUUAGGGCGGCU	1020 nM	134 nM		
GUAGCUAUCGGAGGAUAUUUAUACCGGAAACGGACAUGAGGAUCACCCAUGUGGCGAAAGCCUUGGGAGAAGGCCGAUAGCUAC	29.7 nM	4.23 nM		
CGUCCUUAGUGAGGAUAUCAGAAACUACGGAAAUGAGAAGGCACAUGAGGAUCACCCAUGUAAAUAACGGCCGGUCUUGGCAGC			7.27 nM	15.2 nM
UGUCGGAGCAGAGGAUAUUACAUGAGGAUCACCCAUGUAUUAAAUGGAAGCUGGAAACAGCAAUGUAAGAAGGCUGCUCCGACA			59.2 nM	311 nM
GGAUGACAAAGUCAUCCUUAACGAACAUGAGGAUCACCCAUGUAGGAUAUGCUACUGAAACAGUAGCAGAAGGACAUGUGUCUU			29.7 nM	130 nM
UCUACGCGAAUCAAGAUGGAUAGAACAUGAGGAUCACCCAUGUAGGAUAUGCUACACAAAGUGUAGCAGAAGGACAAGCGUAGA			25.1 nM	35.7 nM
GUCAGCUCGUCAGGAUAUACAUGAGGAUCACCCAUGUGAUCAAUAGCAGCUUCGGCUGCAUUAAUGUAGAAGGGACGAGCUGAU			267 nM	69.2 nM
UUGCGGUAGGAGAAGGACAGAGGCGGAAACACAAACAUGAGGAUCACCCAUGUAGGAUAUCCUACCUAACGCGGACUCCUCCAG			6.3 nM	8.88 nM
GGUGCGUAUGUGAGGAUAUGCUGGUCCUUGGAUCAGCAGAAGGCACAUGAGGAUCACCCAUGUGGUGUCGUCCC			426 nM	21.1 nM
GUAGCAACAUGAGGAUCACCCAUGUAGGAUAUCGCUAUUGUAAUCAUGAAACAUGAUUACAAUAGCGAGAAGGACAUUGGCUAC			7.06 nM	10.8 nM
AAUUUACAGCGAGGAUAUACAUGAGGAUCACCCAUGUAAUCAUAUGAUAUUUUUUUUGUAUGAGUGUAGAAGGCGCAAAUAAAA			10.2 nM	9.61 nM
GUCAGCUCGUGAGGAUAUACAAAACUGCUUCGGCAGUGUAUUAAGAUCACAUGAGGAUCACCCAUGUAGAAGGCACGAGCUGAU			8.71 nM	82.3 nM
GGGUACAUCGGAGGAUAUCAUGUAAAUACAUGAGGAUCACCCAUGUCGAUGGAGACAUCGGAGAUUGAGAAGGCCGUUGUACCG	168 nM	9.18 nM		
GGUGGACAUGAGGAUCACCCAUGUGAGGAUAUCGGCUGUCUACUCGCUGACGGCUGCUCGAGAAGGCGCAUUGU			45.4 nM	61.5 nM

Sequence	apparent Kd [1]	apparent Kd [2]	apparent Kd [3]	apparent Kd [4]
GGAUAGGACAGAGGAUAUACGUGCUAGAGUUACUAGCAAAAUUUCCUCACAUGAGGAUCACCCAUGUAGAAGGCUGUCCUAUCG			15.6 nM	470 nM
AAACACGGACAUGAGGAUCACCCAUGUGGCGAAAGCCUUGGGAGAAGGUAUUAUGCAAAGCAUUAUAAGGAUAUUCAUACCGUG	821 nM	187 nM		
CCGGAAACGGGUAGCUGUACAUGAGGAUCACCCAUGUGAUCAUAGGAUAUGGAUGGUAAUUCCAUCCAGAAGGAUGUCAGCUAC	216 nM	715 nM		
UGUCGGAGCAGAGGAUAUUACAUGAGGAUCACCCAUGUAUGAACCAAUAGCUGGAAACAGCAAUCUAAGAAGGCUGCUCCGACA			4.47 nM	4.34 nM
AAAUACCUUGUGAUCAGCGUAACAUGAGGAUCACCCAUGUUGCAGGAUAUCGAACCCAGUCAGUACGAGAAGGGCAAUAGUGUU			7.16 nM	11.6 nM
CCUAAAAGGAAGGAUAUGCUAGACGAAAGUCUAGCAGAAGGUCCUACAUGAGGAUCACCCAUGUGUCCUAUAGG			48.5 nM	59.4 nM
GCUUCACAUGAGGAUCACCCAUGUCUUCGGAGUCGAGGAUAUGGUAACUGUAAACAGUUGCCAGAAGGCGAGGAGC	59.6 nM	35.5 nM		
GUACAGUAGUGAGGAUAUACGAGAUCGAUAGAUCGGCGAUCCAAUUAUACAUGAGGAUCACCCAUGUAGAAGGCACUUCUGUAC			8.37 nM	66.9 nM
CUGUGACGGUGCGCAAGUGGACGUAGAAGGGUCACAUGAGGAUCACCCAUGUGGGCCUGCGAGUGACAGGAUAUACGUUCGUGC			15 nM	57 nM
UGUCGGAGCAGAGGAUAUUACAUGAGGAUCACCCAUGUAUGAACCAAUAGCUGGAAGCAGCAAUGUAAGAAGGCUGCUCCGACA			12.2 nM	137 nM
CGAUUGGGAGGAUAUGCGUGGAUAGUUUUAUAUAGUAUGUUACAUGAGGAUCACCCAUGUAGAAGGUUCGGUUG			56.9 nM	58.3 nM
AACGGGUGGGUAGGAUAUGGCUAUGUCUCAUUGCUAGAAGGACCAGCUGCUACAUGAGGAUCACCCAUGUCGUAGUGCACCCAG	421 nM	33.5 nM		
CCUCGACAUGAGGAUCACCCAUGUUAGGAUAUGGGAGCGGGAAUUUGAGUAUUCGUACCCAGAAGGAACAGUUA			42.6 nM	96 nM
AGCGGCGCAGACCACCGCAAAACCAGAAGGACAUGAGGAUCACCCAUGUAACAAAACAGGGCGAUGUAGGAUAUGGCAAACCCA			16.3 nM	18.8 nM
GGCAUAAACGAGGAUAUCGAUACGGAAACGUAUCGAGAAGGUGUAACAUGAGGAUCACCCAUGUUCCUCAAGCC			38.6 nM	39.5 nM
UUAUUUUUACAGAAGGUUUAAUAAUAUGUAUGAGAAGGAUAUGUAACAUGAGGAUCACCCAUGUUUUAUUUAUAUGAGGAUCAU				9.31 nM
GGACAUGAGGAUCACCCAUGUUCUCCAGAAGGCCGUACAUUUAAAAGUGGAUGGAUUAGUGUUGCGGAGGAUAUGGAGGUGCAA	77.1 nM	16.7 nM		
GAGUGCUUAGGAUAUACAUGAGGAUCACCCAUGUGCUUCAGCUAGGAGACUAGCAUUGGUAGAAGGAAGUACUC			14.5 nM	48.6 nM
UGUAAGAUGCAGAAGGUGUUAGCUAGAGCUACGACAUGAGGAUCACCCAUGUACUAGAAACAGUACAAGGAUAUGCAUCUUACA	18.3 nM	6.12 nM		
UGUCGGAGCAGAGGAUAUUACAUGAGGAUCACCCAUGUAUGAACCAAUAGCUGGAAACACCAAUGUAAGAAGGCUGCUCCGACA			19.8 nM	146 nM
AGAUGACAAAGUCAUCUCGCUCUGACAUGAGGAUCACCCAUGUAGGAUAUAUUACUCAAAGAGUAAUAGAAGGACAUGUGUCUG			36.3 nM	115 nM
AUAUAUAUAUCAGGAUAUGGACAGGCCUGUCCGUAUUGAGACAGUAACAUGAGGAUCACCCAUGUCCAGAAGGGAUCUAUAUAU			40.5 nM	49.4 nM
CCGUCCCGGCUGCAGCUCGGUAACAUGAGGAUCACCCAUGUCAAGGAUAUAACCAUACUCGAUCGUUAGAAGGUGACAGGGUCC			175 nM	107 nM
UGCGUUAAGCCCUUAAGUCGUCAACAUGAGGAUCACCCAUGUAGAAGGCAGCGGACGCAGCCGGCUGAGGAUAUACAUGUAGGU			7.9 nM	10.5 nM
GGGUAGGUAGGAUAUGCGUGCAGGGUGUCUUCCAAUGAUCAACAUGAGGAUCACCCAUGUAGAAGGAUCGAGCU			331 nM	319 nM
CGCUAAUAAUUAAUAUUAAUUGUACAGGAUAUGUAACAUGAGGAUCACCCAUGUAUUGGGUUUAAACAGAAGGGUAUAUUAGCG			387 nM	92.4 nM
GCCUGCUGGCGAGGAUAUUCUGUGCGGUUCCAGCUCGUGUCUGUUACAUGAGGAUCACCCAUGUGGGAGAAGGUGUCUGUGGCC			6 nM	5.73 nM
